Laboratory results: ChEMBL document CHEMBL3751740, “New MKLP-2 inhibitors in the paprotrain series: Design, synthesis and biological evaluations” (Bioorg Med Chem, 2016)

What was measured:
[1] = test system: K562; assay: Growth inhibition of human K562 cells incubated for 4 days by WST-1 assay; assay type: functional; conditions: K562, 96 h
Outline: (§1)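 Cells were kept at 37 °C under 5% CO2 and plated on day 0 at 500–5000 cells/well. On day 1 they received ten concentrations from 0.0025 to 50 µM (final), in triplicate. On day 4 WST-1 was added, followed by 30 min–4 h incubation and absorbance at 450 nm. GI50 is the concentration killing 50% of cells.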

[2] = test system: NCI-H460; assay: Growth inhibition of human NCI-H460 cells incubated for 4 days by WST-1 assay; assay type: functional; conditions: NCI-H460, 96 h; outline: as §1
[3] = test system: MDA-MB-231; assay: Growth inhibition of human MDA-MB-231 cells incubated for 4 days by WST-1 assay; assay type: functional; conditions: MDA-MB-231, 96 h; outline: as §1
[4] = test system: MCF7; assay: Growth inhibition of human MCF7 cells incubated for 4 days by WST-1 assay; assay type: functional; conditions: MCF7, 96 h; outline: as §1
[5] = Growth inhibition of human HCT116 cells incubated for 4 days by WST-1 assay; assay type: functional; conditions: HCT-116, 96 h; outline: as §1
[6] = test system: HT-29; assay: Growth inhibition of human HT-29 cells incubated for 4 days by WST-1 assay; assay type: functional; conditions: HT-29, 96 h; outline: as §1
[7] = Growth inhibition of human PK59 cells incubated for 4 days by WST-1 assay; assay type: functional; conditions: PK-59, 96 h; outline: as §1
[8] = target: T1, Chromosome-associated kinesin KIF4A (Homo sapiens) (UniProt O95239); assay: Inhibition of porcine brain microtubule-stimulated human recombinant GST-tagged Kif4A ATPase activity at 1 mM by microplate reader in presence of Mg2+ ATP relative to control
T1 sequence (whole entry): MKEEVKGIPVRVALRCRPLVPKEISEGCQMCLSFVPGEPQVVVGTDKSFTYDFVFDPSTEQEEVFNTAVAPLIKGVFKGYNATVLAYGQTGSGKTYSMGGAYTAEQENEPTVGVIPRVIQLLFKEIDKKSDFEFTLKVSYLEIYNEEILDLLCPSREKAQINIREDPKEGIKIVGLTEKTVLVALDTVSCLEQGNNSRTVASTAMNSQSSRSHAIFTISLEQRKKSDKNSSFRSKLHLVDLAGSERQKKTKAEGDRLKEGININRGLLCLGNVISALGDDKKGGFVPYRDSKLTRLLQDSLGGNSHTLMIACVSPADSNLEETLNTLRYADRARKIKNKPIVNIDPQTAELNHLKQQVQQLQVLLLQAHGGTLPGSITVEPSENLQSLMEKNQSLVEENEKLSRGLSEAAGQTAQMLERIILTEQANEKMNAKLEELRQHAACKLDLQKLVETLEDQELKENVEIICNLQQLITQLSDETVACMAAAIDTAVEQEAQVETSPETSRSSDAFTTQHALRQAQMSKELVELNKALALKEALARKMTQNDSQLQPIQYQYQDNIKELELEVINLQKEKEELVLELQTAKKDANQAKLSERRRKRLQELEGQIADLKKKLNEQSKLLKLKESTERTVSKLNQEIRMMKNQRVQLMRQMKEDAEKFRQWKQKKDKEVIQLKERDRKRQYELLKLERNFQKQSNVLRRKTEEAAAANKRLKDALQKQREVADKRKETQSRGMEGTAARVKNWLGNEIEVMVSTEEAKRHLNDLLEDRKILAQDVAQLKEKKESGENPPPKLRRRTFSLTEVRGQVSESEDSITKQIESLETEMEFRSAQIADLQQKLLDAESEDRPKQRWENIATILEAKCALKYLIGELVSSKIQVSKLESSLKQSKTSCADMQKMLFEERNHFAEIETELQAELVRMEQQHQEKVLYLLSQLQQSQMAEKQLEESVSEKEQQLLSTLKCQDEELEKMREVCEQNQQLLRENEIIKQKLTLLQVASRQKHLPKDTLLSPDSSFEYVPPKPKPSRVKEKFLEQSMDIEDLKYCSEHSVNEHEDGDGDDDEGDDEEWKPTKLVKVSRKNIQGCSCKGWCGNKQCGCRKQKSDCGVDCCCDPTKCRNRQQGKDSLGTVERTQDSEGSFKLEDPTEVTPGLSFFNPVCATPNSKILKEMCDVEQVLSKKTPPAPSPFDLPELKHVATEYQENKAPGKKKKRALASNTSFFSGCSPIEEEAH
Outline: (§2)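 Motor domain at 15 µM final, in 7.5 mM PIPES-NaOH pH 7.0 with […], 10 µM Taxol, ELIPA 1 and 2 reagents and 1.25 mg/mL microtubules. AMP-PNP, a slowly hydrolysable ATP analog and general ATPase inhibitor, tested at 1 mM. Reaction started with 1 mM Mg2+ATP at 22 °C and read kinetically at 360 nm. Run in triplicate.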

[9] = target: T2, Kinesin-like protein KIF3C (Homo sapiens) (UniProt O14782); assay: Inhibition of porcine brain microtubule-stimulated human recombinant GST-tagged KIF3C ATPase activity at 1 mM by microplate reader in presence of Mg2+ ATP relative to control; outline: as §2
T2 sequence (whole entry): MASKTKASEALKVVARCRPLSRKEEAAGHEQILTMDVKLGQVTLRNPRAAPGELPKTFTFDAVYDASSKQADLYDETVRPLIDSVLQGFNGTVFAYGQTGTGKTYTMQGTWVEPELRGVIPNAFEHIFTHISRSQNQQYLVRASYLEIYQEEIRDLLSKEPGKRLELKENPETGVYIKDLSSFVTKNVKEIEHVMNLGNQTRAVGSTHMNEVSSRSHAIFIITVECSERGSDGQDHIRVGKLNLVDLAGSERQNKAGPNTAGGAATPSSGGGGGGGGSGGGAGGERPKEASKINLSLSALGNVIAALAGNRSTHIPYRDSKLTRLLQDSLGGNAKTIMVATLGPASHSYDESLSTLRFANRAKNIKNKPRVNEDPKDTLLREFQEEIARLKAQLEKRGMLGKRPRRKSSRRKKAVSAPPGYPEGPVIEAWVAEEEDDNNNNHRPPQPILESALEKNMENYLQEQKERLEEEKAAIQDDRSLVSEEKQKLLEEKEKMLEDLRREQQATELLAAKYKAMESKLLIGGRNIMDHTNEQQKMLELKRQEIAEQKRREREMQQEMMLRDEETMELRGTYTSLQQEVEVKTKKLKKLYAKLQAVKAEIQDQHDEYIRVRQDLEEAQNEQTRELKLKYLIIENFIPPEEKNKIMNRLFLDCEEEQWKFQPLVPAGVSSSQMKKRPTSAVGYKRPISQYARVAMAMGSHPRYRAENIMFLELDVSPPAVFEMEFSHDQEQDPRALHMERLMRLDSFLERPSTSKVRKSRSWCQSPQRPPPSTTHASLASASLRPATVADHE

Which results are given for `COc1ccc2[nH]cc(/C(C#N)=C/c3cccnc3)c2c1`?
GI50 [1]: 4 µM; GI50 [2]: 8.2 µM; GI50 [3]: 16.8 µM; GI50 [4]: 15.8 µM; GI50 [5]: 32.2 µM; GI50 [6]: 26.2 µM; GI50 [7]: > 50 µM

Which inhibition [8] does the source give for `Nc1ncnc2c1ncn2[C@@H]1O[C@H](COP(=O)(O)OP(=O)(O)NP(=O)(O)O)[C@@H](O)[C@H]1O` here?
Its inhibition is > 30%.

What about the inhibition [9] of the same molecule?
The inhibition was > 30%.
